In ChEMBL document CHEMBL3870318, “Inhibitor screening and enzymatic activity determination for autophagy target Atg4B using a gel electrophoresis-based assay” (Eur J Med Chem, 2016):
Values belong to the compound of their own block, whether it stands above or below them. Activity calls are given as the source filed them. No cut-off for these calls is given here.

How the values were obtained:
Cysteine protease ATG4B [1] = biological target: T1, Cysteine protease ATG4B (Homo sapiens, UniProt Q9Y4P1); experiment: Inhibition of Atg4B (unknown origin) using YFP-LC3B-EmGFP as substrate after 40 mins by FRET-based assay
T1 sequence (Q9Y4P1 whole entry): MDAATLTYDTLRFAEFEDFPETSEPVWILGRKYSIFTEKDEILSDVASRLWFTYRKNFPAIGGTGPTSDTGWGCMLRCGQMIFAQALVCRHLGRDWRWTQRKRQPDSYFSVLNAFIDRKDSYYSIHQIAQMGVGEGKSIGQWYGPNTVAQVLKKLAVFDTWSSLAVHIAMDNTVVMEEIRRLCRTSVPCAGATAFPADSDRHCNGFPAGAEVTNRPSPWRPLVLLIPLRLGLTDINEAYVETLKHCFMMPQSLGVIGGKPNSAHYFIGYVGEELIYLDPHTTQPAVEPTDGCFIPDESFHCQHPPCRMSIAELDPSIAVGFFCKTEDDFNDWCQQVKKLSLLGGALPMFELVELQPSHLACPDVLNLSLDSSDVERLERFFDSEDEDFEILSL

[2] = biological target: T2, Cysteine protease ATG4B (Homo sapiens) (UniProt Q9Y4P1); experiment: Inhibition of human recombinant GST-tagged Atg4B expressed in Escherichia coli at 4 mM preincubated for 15 mins followed by LC3B-GST substrate addition after 6 mins by SDS-PAGE assay
T2 sequence (whole entry): T1 sequence (Q9Y4P1 whole entry)
Outline: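 Recombinant human Atg4B (E. coli-expressed) at 0.625 ng/µL, preincubated 15 min with inhibitor. Then LC3B-GST (0.4 µg/µL) added in Tris-HCl buffer and incubated 6 min. Products resolved by SDS-PAGE and stained with Oriole. % uncleaved substrate derived by densitometry as OD(LC3B-GST)/(sum of all bands). Single representative experiment.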

[3] = biological target: T2, Cysteine protease ATG4B (Homo sapiens); experiment: Inhibition of human recombinant GST-tagged Atg4B expressed in Escherichia coli at 40 mM using LC3B-GST as substrate measured after 6 mins by SDS-PAGE assay
Outline: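 Recombinant human Atg4B (E. coli) at 0.625 ng/µL, with inhibitor dilutions of 0–40 mM, either preincubated 15 min or not preincubated. LC3B-GST (0.4 µg/µL) added in Tris-HCl buffer for 6 min. SDS-PAGE separation and Oriole staining followed. % uncleaved fusion protein derived from band optical densities. Single representative experiment.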

Cysteine protease ATG4B [4] = biological target: T1, Cysteine protease ATG4B; experiment: Inhibition of wild type recombinant Atg4B (unknown origin) expressed in Escherichia coli BL21 DE3 using N-terminal His6-tagged LC3B-PLA2 as substrate after 60 mins by NBD-C6-HPC dye-based fluorescence assay
[5] = biological target: T2, Cysteine protease ATG4B (Homo sapiens); experiment: Inhibition of human recombinant GST-tagged Atg4B expressed in Escherichia coli at 5 mM preincubated for 15 mins followed by LC3B-GST substrate addition after 6 mins by SDS-PAGE assay
Outline: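 Enzyme (0.625 ng/µL Atg4B, Tris-HCl buffer) was preincubated with inhibitor for 15 min before [LC3B-GST] (0.4 µg/µL) was added for 6 min. Samples were separated by SDS-PAGE and stained with Oriole. Densitometric optical densities of intact fusion protein, GST and LC3B gave percent uncleaved substrate.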

[6] = biological target: T2, Cysteine protease ATG4B (Homo sapiens); experiment: Inhibition of human recombinant GST-tagged Atg4B expressed in Escherichia coli at 20 mM using LC3B-GST as substrate measured after 6 mins by SDS-PAGE assay
Outline: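 Atg4B at 0.625 ng/µL in Tris-HCl was mixed with inhibitor without preincubation. [LC3B-GST] at 0.4 µg/µL was then added for 6 min. Products were resolved by SDS-PAGE and stained with Oriole fluorescent gel stain. Percent uncleaved substrate was taken by densitometry as OD(LC3B-GST)/[OD(LC3B-GST)+OD(GST)+OD(LC3B)]×100.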

[7] = biological target: T2, Cysteine protease ATG4B (Homo sapiens); experiment: Inhibition of human recombinant GST-tagged Atg4B expressed in Escherichia coli at 4 mM using LC3B-GST as substrate preincubated up to 20 mins followed by substrate addition measured after 6 mins by SDS-PAGE assay
[8] = biological target: T2, Cysteine protease ATG4B (Homo sapiens); experiment: Inhibition of human recombinant GST-tagged Atg4B expressed in Escherichia coli after 2 to 20 hrs by fluorescence assay
Outline: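 Fluorogenic peptides of 8, 10, 12 or 16 residues matching pro-LC3B Glu105–Gly120 (N-terminal to scissile Gly120), each C-terminally capped with an aminocarboxycoumarin (ACC) tag. Cleavage by Atg4B at about 20 nM was followed by fluorescence release for up to 20 h.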

Cysteine protease ATG4B [9] = biological target: T1, Cysteine protease ATG4B; experiment: Inhibition of human recombinant GST-tagged Atg4B expressed in Escherichia coli using LC3B-GST as substrate after 6 mins by SDS-PAGE assay

IC50 (Cysteine protease ATG4B [4]): 2.3 µM
SMILES: O=C(O)c1cc(O)c(=O)c2c(O)c(O)ccc2c1 [7-DESHYDROXYPYROGALLIN-4-CARBOXYLIC ACID]

inhibition [8]: Active
SMILES: Cc1sc2nc(C3CCCCC3)nc(SCC(=O)N3CC(=O)Nc4ccccc43)c2c1C

IC50 (Cysteine protease ATG4B [1]): 0.63 µM
SMILES: O=C(N[C@@H](Cc1ccccc1)C(=O)CCl)OCc1ccccc1

IC50 (Cysteine protease ATG4B [9]): 38 to 45 µM
IC50 (Cysteine protease ATG4B [1]): 1.3 µM
SMILES: O=C(O)C1=CC(=C(c2ccc(O)c(C(=O)O)c2)c2ccc(O)c(C(=O)O)c2)C=CC1=O [AURINTRICARBOXYLIC ACID]

Further lines, the compound ahead of its results:

SMILES: Cc1cc(O)c2c(=O)c3c(O)cc(O)c4c5c(O)cc(O)c6c(=O)c7c(O)cc(C)c8c1c2c(c34)c(c78)c65 [HYPERICIN]
IC50 (Cysteine protease ATG4B [1]): 57 µM

SMILES: NC(=O)CI
inhibition [2]: Active
inhibition [3]: Active

SMILES: CCN1C(=O)C=CC1=O
inhibition [5]: Active
inhibition [6]: Active
inhibition [7]: Active

SMILES: O=c1oc2c(O)c(O)cc3c(=O)oc4c(O)c(O)cc1c4c23 [ELLAGIC ACID]
IC50 (Cysteine protease ATG4B [4]): 5.5 µM
inhibition [8]: Active
